Experimental data from ChEMBL document CHEMBL1155263, “Anti-tumor and anti-angiogenic activity of novel hydantoin derivatives: Inhibition of VEGF secretion in liver metastatic osteosarcoma cells” (Bioorg Med Chem, 2009).
Active and inactive are the calls of the source. The rule behind the calls is not given here.

What was measured:
LM8G7 [1] = assay: Antiproliferative activity against mouse LM8G7 cells after 48 hrs; assay type: functional, cell-based
Outline: (§1)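 Cells seeded at 15,000/well and incubated overnight at 37 °C, then switched to medium containing compound in µg/mL concentrations. Incubation was 48 h at 37 °C, 5% CO2, then 2 h with WST-type TetraColor One. A450 gave % viability, reported as % inhibition of proliferation, mean of four replicates.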

LM8 = assay: Antiproliferative activity against mouse LM8 cells after 48 hrs; assay type: functional, cell-based; outline: as §1
LM8G7 [2] = assay: (§2) Antiproliferative activity against VEGF expressing mouse LM8G7 cells assessed as cell index every 10 mins by RT-CES method; assay type: functional, cell-based
Outline: (§3)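 LM8G7 seeded at 10,000 cells/well on electronic-sensing e-plates; about 24 h later, in log phase, medium with various compound concentrations or DMSO control was added. Impedance cell index was recorded every 10 min and plotted against time. IC50 was obtained by non-linear regression of concentration–response curves.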

[3] = as §2; assay type: functional, cell-based; outline: as §3
SK-OV-3 = assay: Antiproliferative activity against human SKOV3 cells after 48 hrs; assay type: functional, cell-based; outline: as §1
OVSAHO = assay: Antiproliferative activity against human OVSAHO cells after 48 hrs; assay type: functional, cell-based; outline: as §1
[4] = Inhibition of VEGF secretion in mouse LM8G7 cells at 102 uM after 48 hrs by immunoassay; assay type: functional; settings: LM8G7, 48 h
Outline: (§4)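 LM8G7 (1 × 10⁶ cells/well) in 6-well plates were incubated 24 h, then given serum-free medium with compound at 56, 102 or 204 µM for 48 h at 37 °C. Supernatant was centrifuged 5000 rpm, 5 min, 4 °C and protein measured by BCA. Mouse VEGF was quantified by sandwich ELISA against a recombinant VEGF standard (HRP detection, A450).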

Endothelial cell = assay: Antiangiogenic activity in mouse endothelial cells assessed as inhibition of tube formation at 50 uM after 18 hrs by microscopic analysis in presence of VEGF; assay type: functional, cell-based
Outline: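 UV♀2 mouse endothelial cells, 100 µL suspension at 4 × 10⁵ cells/mL, seeded onto Matrigel solidified 30 min at 37 °C, with or without compound (50 µM) and VEGF (2 ng/mL); DMSO 0.1% vehicle. After 18 h, reorganization of the sub-confluent monolayer into capillary-like tubes in 3-D Matrigel was photographed by light microscopy.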

[5] = Inhibition of VEGF secretion in mouse LM8G7 cells at 56 uM after 48 hrs by immunoassay; assay type: functional; settings: LM8G7, 48 h; outline: as §4
[6] = Inhibition of VEGF secretion in mouse LM8G7 cells at 204 uM after 48 hrs by immunoassay; assay type: functional; settings: LM8G7, 48 h; outline: as §4

## CS(=O)(=O)c1ccc(CN2C(=O)NC3(CC4CCC(C3)N4Cc3cccc(F)c3)C2=O)cc1 (stereo unspecified)
LM8G7 [1]
  Activity: Active
LM8
  Activity: Active
LM8G7 [2]
  Activity: Dose-dependent effect
[3]
  IC50: 102 µM
SK-OV-3
  Activity: Active
OVSAHO
  Activity: Active

## CS(=O)(=O)c1ccc(CN2C(=O)NC3(CC4CCC(C3)N4Cc3ccc(F)c(F)c3)C2=O)cc1 (stereo unspecified)
[4]
  inhibition at 102 µM: 46.7%
Endothelial cell
  inhibition: Active
LM8G7 [1]
  Activity: Active
[5]
  inhibition at 56 µM: 23.8%
LM8
  Activity: Active
LM8G7 [2]
  Activity: Dose-dependent effect
[3]
  IC50: 13 µM
SK-OV-3
  Activity: Active
[6]
  inhibition at 204 µM: 63.9%
OVSAHO
  Activity: Active
